Experimental data taken from ChEMBL document CHEMBL4190408 (J Med Chem, 2018).
Values after ≈ are worked out from the molar mass of the structure shown. Active and inactive are the calls of the source. The calls are words filed in the database; no cut-off is given here.

Key:
physchem [1] = test: physchem
physchem [2] = details: phosphate buffer, pH 7.4
[3] = Thermodynamic solubility of the compound in pH 7.4 solution after 90 mins by UVLC-MS analysis; assay type: physicochemical; details: for solubility thermodynamic at 1.5 h: pH 7.4 solution, pH 7.4, read-out: Therm_solubility; for Therm_solubility: buffer, pH 7.4, 1.5 h
in vitro [4] = details: human
[5] = biological target: Phosphatidylinositol 4-kinase type 2-alpha (Homo sapiens) (UniProt Q9BTU6); test: Inhibition of recombinant human full length GST-tagged PI4K2alpha expressed in insect cells at 10 uM
[6] = biological target: T1, Voltage-gated inwardly rectifying potassium channel KCNH2 (Homo sapiens, UniProt Q12809)
T1 sequence (Q12809 whole entry): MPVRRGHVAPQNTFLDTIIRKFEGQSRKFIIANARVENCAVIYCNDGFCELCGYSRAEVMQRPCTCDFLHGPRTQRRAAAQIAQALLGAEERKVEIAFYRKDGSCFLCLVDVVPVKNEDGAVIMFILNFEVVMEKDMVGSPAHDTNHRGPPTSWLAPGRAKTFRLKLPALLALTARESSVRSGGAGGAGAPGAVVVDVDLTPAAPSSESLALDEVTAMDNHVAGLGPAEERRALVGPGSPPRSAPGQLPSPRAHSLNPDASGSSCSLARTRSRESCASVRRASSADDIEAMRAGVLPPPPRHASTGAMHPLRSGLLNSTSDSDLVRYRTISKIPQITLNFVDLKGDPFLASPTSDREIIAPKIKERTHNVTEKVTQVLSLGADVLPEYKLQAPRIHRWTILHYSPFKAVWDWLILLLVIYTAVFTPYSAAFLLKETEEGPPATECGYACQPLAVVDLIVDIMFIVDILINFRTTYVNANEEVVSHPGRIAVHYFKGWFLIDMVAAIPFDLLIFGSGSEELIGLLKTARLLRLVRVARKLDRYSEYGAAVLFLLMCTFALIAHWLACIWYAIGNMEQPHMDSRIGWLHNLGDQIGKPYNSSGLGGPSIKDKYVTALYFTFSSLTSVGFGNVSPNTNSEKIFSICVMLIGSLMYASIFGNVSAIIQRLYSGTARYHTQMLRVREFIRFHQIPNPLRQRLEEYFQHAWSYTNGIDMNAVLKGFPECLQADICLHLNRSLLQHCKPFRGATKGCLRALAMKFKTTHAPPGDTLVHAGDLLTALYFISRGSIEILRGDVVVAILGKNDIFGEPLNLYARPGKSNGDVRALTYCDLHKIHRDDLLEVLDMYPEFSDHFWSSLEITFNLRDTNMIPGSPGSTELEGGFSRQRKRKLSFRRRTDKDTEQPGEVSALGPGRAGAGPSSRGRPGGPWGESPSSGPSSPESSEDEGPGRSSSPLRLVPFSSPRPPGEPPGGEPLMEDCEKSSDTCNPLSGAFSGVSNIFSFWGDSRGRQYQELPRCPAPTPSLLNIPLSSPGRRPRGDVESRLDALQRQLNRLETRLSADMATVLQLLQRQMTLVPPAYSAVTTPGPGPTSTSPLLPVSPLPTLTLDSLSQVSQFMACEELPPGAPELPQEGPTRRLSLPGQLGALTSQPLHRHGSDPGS

[7] = biological target: Phosphatidylinositol 4-kinase type 2-beta (Homo sapiens) (UniProt Q8TCG2); test: Inhibition of recombinant human full length GST-tagged PI4K2beta expressed in insect cells at 10 uM
Sequence of Phosphatidylinositol 4-kinase type 2-beta (Homo sapiens) (Q8TCG2 whole entry): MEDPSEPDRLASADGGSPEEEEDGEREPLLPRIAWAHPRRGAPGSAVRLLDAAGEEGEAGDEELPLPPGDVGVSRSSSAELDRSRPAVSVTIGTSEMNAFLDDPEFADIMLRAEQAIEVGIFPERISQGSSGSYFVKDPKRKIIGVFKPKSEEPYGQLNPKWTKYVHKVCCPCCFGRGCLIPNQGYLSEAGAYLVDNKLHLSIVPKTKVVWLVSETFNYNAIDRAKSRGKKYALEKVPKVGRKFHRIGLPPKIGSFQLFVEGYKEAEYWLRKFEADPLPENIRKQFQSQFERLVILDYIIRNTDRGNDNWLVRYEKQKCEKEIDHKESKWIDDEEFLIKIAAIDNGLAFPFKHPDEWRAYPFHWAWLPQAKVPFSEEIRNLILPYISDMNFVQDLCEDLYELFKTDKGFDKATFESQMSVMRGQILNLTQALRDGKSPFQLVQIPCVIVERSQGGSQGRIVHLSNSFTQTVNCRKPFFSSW

[8] = biological target: Phosphatidylinositol 4-kinase alpha (Homo sapiens) (UniProt P42356); test: Inhibition of PI4K3alpha (unknown origin) at 10 uM
Sequence of Phosphatidylinositol 4-kinase alpha (Homo sapiens) (P42356 whole entry, looked up): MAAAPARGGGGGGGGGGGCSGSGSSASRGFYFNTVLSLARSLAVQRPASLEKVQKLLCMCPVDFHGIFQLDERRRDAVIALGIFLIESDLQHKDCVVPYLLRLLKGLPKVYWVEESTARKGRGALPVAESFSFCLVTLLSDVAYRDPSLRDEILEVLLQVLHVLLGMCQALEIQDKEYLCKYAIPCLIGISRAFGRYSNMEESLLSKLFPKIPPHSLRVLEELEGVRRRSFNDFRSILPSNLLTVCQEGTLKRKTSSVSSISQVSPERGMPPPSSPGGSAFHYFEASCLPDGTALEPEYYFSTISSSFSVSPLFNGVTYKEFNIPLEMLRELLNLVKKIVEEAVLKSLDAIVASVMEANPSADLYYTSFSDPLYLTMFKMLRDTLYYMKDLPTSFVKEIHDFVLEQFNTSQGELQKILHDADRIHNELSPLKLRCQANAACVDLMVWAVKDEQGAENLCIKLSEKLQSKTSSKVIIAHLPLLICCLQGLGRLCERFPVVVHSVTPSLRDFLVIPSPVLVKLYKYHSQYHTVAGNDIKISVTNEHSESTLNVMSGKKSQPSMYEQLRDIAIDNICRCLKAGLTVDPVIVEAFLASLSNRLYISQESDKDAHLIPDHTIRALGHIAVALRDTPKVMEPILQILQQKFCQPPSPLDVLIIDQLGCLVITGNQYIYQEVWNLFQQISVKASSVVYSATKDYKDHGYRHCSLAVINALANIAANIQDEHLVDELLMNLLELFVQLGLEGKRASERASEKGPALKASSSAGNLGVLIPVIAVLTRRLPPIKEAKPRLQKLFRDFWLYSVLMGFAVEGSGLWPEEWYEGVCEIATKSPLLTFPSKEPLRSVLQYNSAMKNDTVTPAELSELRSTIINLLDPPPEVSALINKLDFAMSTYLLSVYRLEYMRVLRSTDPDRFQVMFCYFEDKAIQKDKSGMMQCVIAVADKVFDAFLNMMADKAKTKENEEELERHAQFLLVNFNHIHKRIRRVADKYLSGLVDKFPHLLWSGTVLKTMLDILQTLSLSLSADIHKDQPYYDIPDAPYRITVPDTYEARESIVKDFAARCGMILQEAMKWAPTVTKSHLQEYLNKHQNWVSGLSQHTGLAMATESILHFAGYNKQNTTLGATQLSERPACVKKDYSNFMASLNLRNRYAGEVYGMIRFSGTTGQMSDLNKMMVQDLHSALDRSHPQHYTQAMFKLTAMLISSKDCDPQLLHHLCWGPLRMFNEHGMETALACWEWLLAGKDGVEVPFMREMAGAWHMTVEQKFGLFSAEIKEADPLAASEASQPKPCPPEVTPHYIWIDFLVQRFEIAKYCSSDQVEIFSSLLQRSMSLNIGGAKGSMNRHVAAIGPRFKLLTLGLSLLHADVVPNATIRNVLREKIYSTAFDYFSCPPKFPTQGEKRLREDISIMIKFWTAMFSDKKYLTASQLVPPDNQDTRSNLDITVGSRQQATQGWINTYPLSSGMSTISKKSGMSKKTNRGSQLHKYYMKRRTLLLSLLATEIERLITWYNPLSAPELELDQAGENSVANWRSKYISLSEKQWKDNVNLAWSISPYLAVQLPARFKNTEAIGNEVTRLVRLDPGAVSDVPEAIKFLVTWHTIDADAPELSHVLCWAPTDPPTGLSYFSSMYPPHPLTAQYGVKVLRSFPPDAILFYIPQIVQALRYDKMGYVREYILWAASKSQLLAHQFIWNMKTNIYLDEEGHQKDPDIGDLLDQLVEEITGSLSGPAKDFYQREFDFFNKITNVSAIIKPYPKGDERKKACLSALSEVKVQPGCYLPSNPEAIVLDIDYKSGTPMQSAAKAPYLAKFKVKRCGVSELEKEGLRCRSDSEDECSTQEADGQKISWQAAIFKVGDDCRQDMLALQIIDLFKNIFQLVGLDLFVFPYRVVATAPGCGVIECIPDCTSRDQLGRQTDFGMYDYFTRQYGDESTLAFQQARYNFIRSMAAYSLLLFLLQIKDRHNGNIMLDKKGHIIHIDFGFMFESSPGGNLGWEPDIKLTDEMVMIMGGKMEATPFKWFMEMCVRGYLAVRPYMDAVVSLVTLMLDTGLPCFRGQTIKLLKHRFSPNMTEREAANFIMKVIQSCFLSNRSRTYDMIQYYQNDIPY

in vitro [9] = details: mouse
[10] = biological target: T1, Voltage-gated inwardly rectifying potassium channel KCNH2; remark: listed apart in the source
Cytochrome P450 3A4 = Cytochrome P450 3A4 (Homo sapiens, UniProt P08684); details: liver microsomes
Sequence of Cytochrome P450 3A4 (P08684 whole entry): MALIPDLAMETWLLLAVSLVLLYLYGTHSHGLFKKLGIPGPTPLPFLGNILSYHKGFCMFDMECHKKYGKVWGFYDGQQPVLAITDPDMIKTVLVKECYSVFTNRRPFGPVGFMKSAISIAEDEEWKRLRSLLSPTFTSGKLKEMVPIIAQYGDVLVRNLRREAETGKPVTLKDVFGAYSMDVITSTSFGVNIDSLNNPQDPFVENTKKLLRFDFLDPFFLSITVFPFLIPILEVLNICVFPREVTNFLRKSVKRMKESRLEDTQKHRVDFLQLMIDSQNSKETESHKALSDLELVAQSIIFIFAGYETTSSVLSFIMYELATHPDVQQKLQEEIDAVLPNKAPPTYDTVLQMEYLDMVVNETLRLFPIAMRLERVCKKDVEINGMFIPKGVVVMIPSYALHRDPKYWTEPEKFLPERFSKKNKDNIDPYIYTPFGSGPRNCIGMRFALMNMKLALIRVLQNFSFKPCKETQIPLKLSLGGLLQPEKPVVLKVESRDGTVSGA

[11] = biological target: Phosphatidylinositol 4-kinase beta (Homo sapiens, UniProt Q9UBF8); test: Inhibition of recombinant human full length GST-tagged PI4K3beta expressed in baculovirus expression system using PI lipid kinase substrate after 60 mins by ADP-Glo assay
Sequence of Phosphatidylinositol 4-kinase beta (Q9UBF8 whole entry): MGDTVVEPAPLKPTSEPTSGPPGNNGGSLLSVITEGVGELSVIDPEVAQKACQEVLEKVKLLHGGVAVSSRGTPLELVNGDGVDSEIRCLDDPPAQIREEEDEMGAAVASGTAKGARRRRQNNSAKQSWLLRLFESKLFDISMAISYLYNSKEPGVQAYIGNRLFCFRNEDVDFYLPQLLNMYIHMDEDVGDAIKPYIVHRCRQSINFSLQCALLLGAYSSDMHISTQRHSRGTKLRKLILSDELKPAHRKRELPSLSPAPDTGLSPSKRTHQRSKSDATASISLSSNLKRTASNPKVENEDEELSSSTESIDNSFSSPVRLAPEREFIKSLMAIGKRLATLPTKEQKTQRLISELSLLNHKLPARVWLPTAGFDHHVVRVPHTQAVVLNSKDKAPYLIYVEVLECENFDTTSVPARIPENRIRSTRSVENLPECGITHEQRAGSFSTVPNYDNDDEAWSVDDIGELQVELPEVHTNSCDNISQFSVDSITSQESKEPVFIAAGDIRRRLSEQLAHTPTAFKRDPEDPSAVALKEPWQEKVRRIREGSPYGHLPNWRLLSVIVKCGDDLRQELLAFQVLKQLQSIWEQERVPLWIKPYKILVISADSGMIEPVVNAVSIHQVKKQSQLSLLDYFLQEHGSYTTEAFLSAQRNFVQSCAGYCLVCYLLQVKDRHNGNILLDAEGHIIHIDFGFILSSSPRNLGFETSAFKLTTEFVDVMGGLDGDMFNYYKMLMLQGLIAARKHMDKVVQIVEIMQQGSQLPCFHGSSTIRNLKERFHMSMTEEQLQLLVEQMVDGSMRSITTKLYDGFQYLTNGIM

Mus musculus [12] = test: Unbound Cmax in Balb/c mouse at 10 mg/kg, po after 1 hr; assay type: ADME, organism-based; details: in vivo
[13] = Clearance in Balb/c mouse at 1 mg/kg, iv; assay type: ADME, organism-based; details: Balb/c, in vivo
In short: (§1)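 Intravenous PK in male Balb/C mice, n=3, at 1 mpk. Vehicle was 30% DMA or 15% NMP, depending on the compound.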

[14] = Volume of distribution at steady state in Balb/c mouse at 1 mg/kg, iv; assay type: ADME, organism-based; details: Balb/c, in vivo, read-out: Vdss
In short: as §1

Mus musculus [15] = test: Unbound AUC (infinity) in Balb/c mouse at 10 mg/kg, po after 1 hr; assay type: ADME, organism-based; details: in vivo
Mus musculus [16] = test: Unbound AUC in Balb/c mouse at 1 mg/kg, iv; assay type: ADME, organism-based; details: in vivo
In short: as §1

[17] = Oral bioavailability in Balb/c mouse at 10 mg/kg after 1 hr; assay type: ADME, organism-based; details: Balb/c, in vivo
In short: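 Male Balb/C mice, n=3. Oral dose of 10 mpk as a homogeneous suspension of crystalline solid in 0.1% Tween 80, 0.1% silicone antifoam, 1% methylcellulose (400 cps) in water. I.v. dose of 1 mpk in 30% DMA or 15% NMP, depending on the compound. Bioavailability was extrapolated from the i.v./p.o. experiments.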

[18] = Apparent clearance in Balb/c mouse at 10 mg/kg, po after 1 hr; assay type: ADME, organism-based; details: in vivo
[19] = Fraction unbound in mouse blood; assay type: ADME, tissue-based
[20] = Half life in Balb/c mouse at 1 mg/kg, iv; assay type: ADME, organism-based; details: Balb/c, in vivo
In short: as §1

COc1ccc(NC(=O)N2CCN(c3nc(N)nc4sncc34)[C@@H](C)C2)c(C)c1
solubility kinetic at 1.5 h (physchem [1]; buffer, pH 7.4): > 350 µM
logD at 1.5 h (physchem [2]): 1.96
solubility thermodynamic at 1.5 h [3]: 52 µM (≈ 21.5 µg/mL)

Cc1ccc(NC(=O)N2CCN(c3nc(N)nc4sc(-c5cccnc5)nc34)CC2)cc1
microsomal CLint at 0.75 h, 3 µM (in vitro [4]; microsomes): 32 µL/min/mg
inhibition [5]: inactive
IC50 [6]: 2000 nM
inhibition [7]: inactive
solubility kinetic at 1.5 h (physchem [1]; pH 7.4 solution): 9 µM (≈ 4.02 µg/mL)
logD at 1.5 h (physchem [2]): 3.42
inhibition [8]: inactive
microsomal CLint at 0.75 h, 3 µM (in vitro [9]; microsomes): 72 µL/min/mg

COc1ccc(NC(=O)N2C[C@H](C)N(c3nc(N)nc4scnc34)C[C@H]2C)cc1
solubility kinetic at 1.5 h (physchem [1]; buffer, pH 7.4): 88 µM (≈ 36.4 µg/mL)
Therm_solubility [3]: Nd(Insoluble)
IC50 [10]: Nd(Insoluble)
IC50 (Cytochrome P450 3A4): Nd(Insoluble)

Nc1nc(N2CCN(C(=O)COc3ccc(Cl)cc3)CC2)c2ncsc2n1
solubility kinetic at 1.5 h (physchem [1]; buffer, pH 7.4): 13 µM (≈ 5.26 µg/mL)
logD at 1.5 h (physchem [2]): 2.68

COc1ccc(NC(=O)N2CCN(c3nc(N)nc4scnc34)[C@@H](C)C2)c(C)c1
solubility kinetic at 1.5 h (physchem [1]; buffer, pH 7.4): 160 µM (≈ 66.2 µg/mL)
solubility thermodynamic at 1.5 h [3]: 3 µM (≈ 1.24 µg/mL)

COc1ccc(CNC(=O)N2CCN(c3nc(N)nc4scnc34)CC2)cc1
solubility kinetic at 1.5 h (physchem [1]; buffer, pH 7.4): 33 µM (≈ 13.2 µg/mL)
logD at 1.5 h (physchem [2]): 2.22

COc1ccc(NC(=O)N2CCN(c3nc(N)nc4sccc34)[C@@H](C)C2)c(C)c1
solubility kinetic at 1.5 h (physchem [1]; buffer, pH 7.4): 82 µM (≈ 33.8 µg/mL)
logD at 1.5 h (physchem [2]): 2.39

COc1ccc(NC(=O)N2CCN(c3nc(N)nc4scnc34)CC2)cn1
solubility kinetic at 1.5 h (physchem [1]; buffer, pH 7.4): 293 µM (≈ 113 µg/mL)
logD at 1.5 h (physchem [2]): 1.79

COc1ccc(NC(=O)C2CCN(c3nc(N)nc4scnc34)CC2)cc1
IC50 [11]: > 6000 nM

COc1cc(C)c(NC(=O)N2CCN(c3nc(N)nc4scnc34)CC2)cn1
solubility kinetic at 1.5 h (physchem [1]; buffer, pH 7.4): > 350 µM
logD at 1.5 h (physchem [2]): 1.66

COc1ccc(NC(=O)N2CCN(c3nc(N)nc4c3ncn4C)[C@@H](C)C2)c(C)c1
fCmax (Mus musculus [12]): 1087 nM
clearance [13]: 19 mL/min/kg
microsomal CLint at 0.75 h, 3 µM (in vitro [4]; liver microsomes): 9 µL/min/mg
Vd [14]: 0.8 L/kg
fAUC (Mus musculus [15]): 1.746 µM·h
solubility kinetic at 1.5 h (physchem [1]; buffer, pH 7.4): > 350 µM
fAUC (Mus musculus [16]): 0.447 µM·h
bioavailability [17]: 39%
logD at 1.5 h (physchem [2]): 1.35
solubility thermodynamic at 1.5 h [3]: 150 µM (≈ 61.6 µg/mL)
CL/F [18]: 46 mL/min/kg
microsomal CLint at 0.75 h, 3 µM (in vitro [9]; liver microsomes): 10 µL/min/mg
fraction unbound [19]: 0.2
half-life [20]: 48 min

Nc1nc(N2CCN(C(=O)Nc3ccc(OC(F)(F)F)cc3)CC2)c2ncsc2n1
solubility kinetic at 1.5 h (physchem [1]; buffer, pH 7.4): 12 µM (≈ 5.27 µg/mL)
logD at 1.5 h (physchem [2]): 3.39

COc1ccc(NC(=O)N2CCN(c3nc(N)nc4scnc34)C(C)C2C)cc1 (configuration not stated)
solubility kinetic at 1.5 h (physchem [1]; buffer, pH 7.4): > 350 µM
Therm_solubility [3]: Nd(Insoluble)
IC50 [10]: Nd(Insoluble)
IC50 (Cytochrome P450 3A4): Nd(Insoluble)

COc1ccc(NC(=O)N2CCN(c3nc(N)nc4scnc34)[C@H](C)C2)c(C)c1
solubility kinetic at 1.5 h (physchem [1]; buffer, pH 7.4): 170 µM (≈ 70.3 µg/mL)
Therm_solubility [3]: Nd(Insoluble)

COc1ccc(NC(=O)N2CCN(c3nc(N)nc4scnc34)C(C)C2)cc1 (configuration not stated)
solubility kinetic at 1.5 h (physchem [1]; buffer, pH 7.4): > 350 µM
Therm_solubility [3]: Nd(Insoluble)
IC50 [10]: Nd(Insoluble)
IC50 (Cytochrome P450 3A4): Nd(Insoluble)

COc1ccc(NC(=O)N2C[C@@H](C)N(c3nc(N)nc4scnc34)[C@@H](C)C2)cc1
solubility kinetic at 1.5 h (physchem [1]; buffer, pH 7.4): 83 µM (≈ 34.3 µg/mL)
Therm_solubility [3]: Nd(Insoluble)
IC50 [10]: Nd(Insoluble)
IC50 (Cytochrome P450 3A4): Nd(Insoluble)

Nc1nc(N2CCN(C(=O)c3cc4ccccc4[nH]3)CC2)c2ncsc2n1
solubility kinetic at 1.5 h (physchem [1]; buffer, pH 7.4): 14 µM (≈ 5.31 µg/mL)
logD at 1.5 h (physchem [2]): 2.84

Nc1nc(N2CCN(C(=O)c3cn4ccccc4n3)CC2)c2ncsc2n1
solubility kinetic at 1.5 h (physchem [1]; buffer, pH 7.4): > 350 µM
logD at 1.5 h (physchem [2]): 1.58
